Results published in ChEMBL document CHEMBL1123985, “Oral absorption of cephalosporin antibiotics. 1. Synthesis, biological properties, and oral bioavailability of 7-(arylacetamido)-3-chloro cephalosporins in animals” (J Med Chem, 1988).
Values after ≈ are worked out from the molar mass of the structure shown.

Assays:
[1] = system: Staphylococcus epidermidis; experiment: Minimum inhibitory concentration against 222 strain of Staphylococcus epidermidis; assay type: functional
[2] = Mean plasma levels in rats 2 hr after iv administration of 100 mg/kg of probenecid 5 min prior to test compound; assay type: ADME, organism-based; set-up: dose 100 mg/kg, route intravenous; conditions: rat, read-out: Plasma levels
Outline: (§1)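 Rats, jugular vein cannulated (two per group), test compound iv 20 mg/kg; probenecid 100 mg/kg iv 5 min before in treated groups. Heparinized plasma sampled at 5, 20, 40 min and 1, 2, 3 h, assayed microbiologically (B. subtilis agar well). AUC 0-3 h in μg min/mL; half-life in min.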

[3] = Half-life of the compound; assay type: ADME; outline: as §1
[4] = Percent of urinary recovery in rats after, sc administration of single 20 mg/kg dose in solution (N,range); assay type: ADME, organism-based; set-up: dose 20 mg/kg, route subcutaneous; conditions: rat, urine, read-out: Recovery
Outline: (§2)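 Male Wistar rats (200-300 g), jugular-cannulated, upper GI emptied by light cycle; 20 mg/kg in saline (6 mg/mL) sc or orally. Urine collected in wire-bottom cages, assayed by B. subtilis agar well method. Mean ± SD recovery with N and range; bioavailability = oral over mean sc recovery.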

Klebsiella aerogenes = experiment: Minimum inhibitory concentration against EB17 strain of Enterobacter aerogenes; assay type: functional
Canis familiaris [5] = experiment: Area under plasma concentration vs time curve observed in female mongrel dogs after, iv administration of single 15 mg/kg dose; assay type: ADME, organism-based, Canis lupus familiaris; set-up: dose 15 mg/kg, route intravenous; conditions: dog, in vivo
Outline: (§3)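 Six female mongrel dogs (14-23 kg) fasted overnight, bladder catheterized; single 15 mg/kg solution doses by stomach tube (in water, total 500 mL) or cephalic vein (saline or pH 6.0 NaCl/phosphate/acetate buffer). Plasma sampled at intervals; activity by disk-plate agar diffusion against E. coli MB 3804, standards in dog serum or buffer. AUC μg min/mL, mean ± SEM; BA from iv vs po AUC and urinary recovery.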

[6] = Mean plasma levels in rats 3h after intravenous administration of 20 mg/kg of compound; assay type: ADME, organism-based; set-up: dose 20 mg/kg, route intravenous; conditions: rat, read-out: Plasma levels; outline: as §1
Staphylococcus aureus [7] = experiment: Minimum inhibitory concentration against V41 strain of Staphylococcus aureus; assay type: functional
[8] = Mean plasma levels in rats 20 min after iv administration of 100 mg/kg of probenecid 5 min prior to test compound; assay type: ADME, organism-based; set-up: dose 100 mg/kg, route intravenous; conditions: rat, read-out: Plasma levels; outline: as §1
[9] = Area under plasma concentration vs time curve observed in Rhesus monkeys after, iv administration of single 30 mg/kg dose; assay type: ADME, organism-based, Macaca mulatta; set-up: dose 30 mg/kg, route intravenous; conditions: rhesus monkey
Outline: (§4)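 Rhesus monkeys, adult males, six animals per compound, each given drug orally and iv; fasted overnight. Single 30 mg/kg solution doses, by nasogastric tube (in water) or saphenous vein (in isotonic lactated Ringer). Plasma sampled at intervals, frozen at -70 °C, antibacterial activity by microbiological assay. AUC in μg min/mL; oral bioavailability from oral vs iv AUC.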

Staphylococcus aureus [10] = experiment: Minimum inhibitory concentration against X1.1 strain of Staphylococcus aureus; assay type: functional
[11] = Area under plasma concentration vs time curve observed in Rhesus monkeys after oral administration of single 30 mg/kg dose; assay type: ADME, organism-based, Macaca mulatta; set-up: dose 30 mg/kg, route oral; conditions: rhesus monkey; outline: as §4
[12] = Percent of urinary recovery in rats after, oral administration of single 20 mg/kg dose in solution (N,range); assay type: ADME, organism-based; set-up: dose 20 mg/kg, route oral; conditions: rat, urine, read-out: Recovery; outline: as §2
[13] = Minimum inhibitory concentration against N9 strain of Shigella sonnei; assay type: functional
Klebsiella pneumoniae = experiment: Minimum inhibitory concentration against X68 strain of Klebsiella pneumoniae; assay type: functional
Streptococcus pneumoniae [14] = experiment: Minimum inhibitory concentration against Park strain of Streptococcus pneumoniae
[15] = Area under plasma concentration vs time curve observed in rats for 0-3 h; assay type: ADME; set-up: time < 3 hr; conditions: rat; outline: as §1
Streptococcus pneumoniae [16] = experiment: Minimum inhibitory concentration against park strain of Streptococcus pneumoniae
[17] = Mean plasma levels in rats at a time 5 min after iv administration of 100 mg/kg of probenecid 5 min prior to test compound; assay type: ADME, organism-based; set-up: dose 100 mg/kg, route intravenous; conditions: rat, read-out: Plasma levels; outline: as §1
Streptococcus pyogenes [18] = experiment: Minimum inhibitory concentration against Streptococcus pyogenes C203; assay type: functional
[19] = Mean plasma levels in rats 1 hr after iv administration of 100 mg/kg of probenecid 5 min prior to test compound; assay type: ADME, organism-based; set-up: dose 100 mg/kg, route intravenous; conditions: rat, read-out: Plasma levels; outline: as §1
[20] = Compound was tested for percent of oral bioavailability in mice; 56-74; assay type: ADME, organism-based; conditions: mouse, in vivo, read-out: Bioavailabiility
Outline: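 Male Cox mice given water and liquid diet overnight; 20 mg/kg in saline (2 mg/mL) sc or orally; urine from collection cages plus bladder contents over 2 h; activity by agar well assay with Bacillus subtilis ATCC 6633. Bioavailability from percent dose excreted in urine after oral vs parenteral dosing.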

[21] = Oral bioavailability in dog (female mongrel); assay type: ADME, organism-based, Canis lupus familiaris; conditions: in vivo; outline: as §3
[22] = Dose in urine (24-h urine excretion) in female mongrel dogs after oral administration of single 15 mg/kg dose; assay type: ADME, organism-based, Canis lupus familiaris; set-up: dose 15 mg/kg, route oral; conditions: dog
Outline: (§5)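 Female mongrel dogs (n=6), bladder catheter; urine collected at intervals after single 15 mg/kg iv or oral solution dose, frozen; antibiotic activity by disk-plate agar diffusion against E. coli MB 3804 with standards in pH 6.0 buffer; percent of dose recovered in urine.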

Escherichia coli = experiment: Minimum inhibitory concentration against EC14 strain Escherichia coli; assay type: functional
[23] = Oral bioavailability in Rhesus monkey; assay type: ADME, organism-based, Macaca mulatta; conditions: in vivo; outline: as §4
[24] = Mean plasma levels in rats 40 min after iv administration of 100 mg/kg of probenecid 5 min prior to test compound; assay type: ADME, organism-based; set-up: dose 100 mg/kg, route intravenous; conditions: rat, read-out: Plasma levels; outline: as §1
[25] = Bioavailability in rat; assay type: ADME, organism-based; conditions: in vivo; outline: as §2
Salmonella = experiment: Minimum inhibitory concentration against X514 strain of Salmonella; assay type: functional
[26] = Dose in urine (24-h urine excretion) in female mongrel dogs after iv administration of single 15 mg/kg dose; assay type: ADME, organism-based, Canis lupus familiaris; set-up: dose 15 mg/kg, route intravenous; conditions: dog; outline: as §5
Haemophilus influenzae [27] = experiment: Minimum inhibitory concentration against res 76 strain of Haemophilus influenzae; assay type: functional
Streptococcus pyogenes [28] = experiment: Minimum inhibitory concentration against C203 strain of Streptococcus pyogenes
Haemophilus influenzae [29] = experiment: Minimum inhibitory concentration against sens CL strain of Haemophilus influenzae; assay type: functional
Staphylococcus aureus [30] = experiment: Minimum inhibitory concentration against 3055 strain of Staphylococcus aureus
Staphylococcus aureus [31] = experiment: Minimum inhibitory concentration against S13E strain of Staphylococcus aureus; assay type: functional
[32] = system: Staphylococcus epidermidis; experiment: Minimum inhibitory concentration against Epil strain of Staphylococcus epidermidis; assay type: functional
Canis familiaris [33] = experiment: Area under plasma concentration vs time curve observed in female mongrel dogs after, oral administration of single 15 mg/kg dose; assay type: ADME, organism-based, Canis lupus familiaris; set-up: dose 15 mg/kg, route oral; conditions: dog, in vivo; outline: as §3

**Q.** For O=C(COc1ccccc1)N[C@@H]1C(=O)N2C(C(=O)O)=C(Cl)CS[C@H]12, which MIC [1] is on record?
**A.** 0.25 µg/mL (≈ 0.678 µM)

**Q.** And the concentration at 2 h [2]?
**A.** 4600 ng/mL

**Q.** What about the half-life [3] of the same compound?
**A.** 30 min

**Q.** And the dose excreted [4]?
**A.** 43.8%

**Q.** What about the MIC (Klebsiella aerogenes) of the same compound?
**A.** > 128 µg/mL

**Q.** And the AUC (Canis familiaris [5])?
**A.** 57500 ng·h/mL

**Q.** What about the concentration at 3 h [6] of the same compound?
**A.** 500 ng/mL

**Q.** What about the MIC (Staphylococcus aureus [7]) of the same compound?
**A.** 8 µg/mL (≈ 21.7 µM)

**Q.** What about the concentration at 20 min [8] of the same compound?
**A.** 39100 ng/mL

**Q.** What about the AUC [9] of the same compound?
**A.** 38000 ng·h/mL

**Q.** What about the MIC (Staphylococcus aureus [10]) of the same compound?
**A.** 0.25 µg/mL (≈ 0.678 µM)

**Q.** And the AUC [11]?
**A.** 5000 ng·h/mL

**Q.** What about the dose excreted [12] of the same compound?
**A.** 10.1%

**Q.** And the MIC [13]?
**A.** > 128 µg/mL

**Q.** What about the MIC (Klebsiella pneumoniae) of the same compound?
**A.** 128 µg/mL (≈ 347 µM)

**Q.** What about the MIC (Streptococcus pneumoniae [14]) of the same compound?
**A.** 0.125 µg/mL (≈ 0.339 µM)

**Q.** And the AUC at 3 h [15]?
**A.** 51400 ng·h/mL

**Q.** And the MIC (Streptococcus pneumoniae [16])?
**A.** 0.06 µg/mL (≈ 0.163 µM)

**Q.** What about the concentration at 5 min [17] of the same compound?
**A.** 66000 ng/mL

**Q.** And the MIC (Streptococcus pyogenes [18])?
**A.** 0.125 µg/mL (≈ 0.339 µM)

**Q.** What about the concentration at 1 h [19] of the same compound?
**A.** 18400 ng/mL

**Q.** And the bioavailability [20]?
**A.** 56%

**Q.** And the bioavailability [21]?
**A.** 30%

**Q.** And the dose excreted [22]?
**A.** 18%

**Q.** What about the MIC (Escherichia coli) of the same compound?
**A.** 64 µg/mL (≈ 174 µM)

**Q.** And the bioavailability [23]?
**A.** 13.1%

**Q.** What about the concentration at 40 min [24] of the same compound?
**A.** 25200 ng/mL

**Q.** What about the bioavailability [25] of the same compound?
**A.** 23.1%

**Q.** And the MIC (Salmonella)?
**A.** > 128 µg/mL

**Q.** And the dose excreted [26]?
**A.** 48%

**Q.** What about the MIC (Haemophilus influenzae [27]) of the same compound?
**A.** 2 µg/mL (≈ 5.42 µM)

**Q.** And the MIC (Streptococcus pyogenes [28])?
**A.** 0.06 µg/mL (≈ 0.163 µM)

**Q.** And the MIC (Haemophilus influenzae [29])?
**A.** 1 µg/mL (≈ 2.71 µM)

**Q.** What about the MIC (Staphylococcus aureus [30]) of the same compound?
**A.** 0.25 µg/mL (≈ 0.678 µM)

**Q.** What about the MIC (Staphylococcus aureus [31]) of the same compound?
**A.** 16 µg/mL (≈ 43.4 µM)

**Q.** And the MIC [32]?
**A.** 4 µg/mL (≈ 10.8 µM)

**Q.** What about the AUC (Canis familiaris [33]) of the same compound?
**A.** 16700 ng·h/mL
